Laboratory results as given in ChEMBL document CHEMBL1123371, “5-HT1 and 5-HT2 binding characteristics of some quipazine analogues” (J Med Chem, 1986).
Calls of active or inactive are those of the source. The calls are words filed in the database; no cut-off is given here.

Experiments:
[1] = Displacement of [3H]5-HT from 5-hydroxytryptamine 1 receptor of rat cortical membrane homogenates
Rattus norvegicus [2] = test: Stimulus generalization studies in TFMPP trained animals and the number of animals responding /number to receive dose of drug was determined at dose of 1 mg/kg; 3/3; assay type: functional
How it was run: (§1)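 Male Sprague-Dawley rats (n = 6) trained to discriminate 0.5 mg/kg TFMPP HCl from saline on a two-lever operant task, VI 15-s food reward. Challenge doses were given ip in random order 15 min before a 2.5-min extinction test, with at least three training sessions between tests. Fewer than five total responses was scored as disruption.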

Rattus norvegicus [3] = test: Stimulus generalization studies in TFMPP trained animals and the number of animals responding /number to receive dose of drug was determined at dose of 3 mg/kg; 2/3; assay type: functional
Rattus norvegicus [4] = test: Stimulus generalization studies in TFMPP trained animals and the number of animals responding /number to receive dose of drug was determined at dose of 3.5 mg/kg; 2/3; assay type: functional
Rattus norvegicus [5] = test: Compound was evaluated in stimulus generalization studies in DOM trained animals and the number of animals responding /number ot receive dose of drug at dose of 5.0 mg/kg; 3/4; assay type: functional
How it was run: (§2)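 Male Sprague-Dawley rats (n = 10) trained to discriminate 1.0 mg/kg DOM HCl from saline on a two-lever operant task, VI 15-s food reinforcement. Test doses were given ip in random order, 15 min pre-session, with at least three training sessions between tests. Responding was scored in a 2.5-min extinction session. Rats with fewer than five total responses were counted as disrupted.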

Rattus norvegicus [6] = test: Stimulus generalization studies in TFMPP trained animals and the number of animals responding /number to receive dose of drug was determined at dose of 4.0 mg/kg; 0/3; assay type: functional
Rattus norvegicus [7] = test: Compound was evaluated in stimulus generalization studies in DOM trained animals and the number of animals responding /number ot receive dose of drug at dose of 0.6 mg/kg; 3/3; assay type: functional; how it was run: as §2
Rattus norvegicus [8] = test: Compound was evaluated in stimulus generalization studies in DOM trained animals and the number of animals responding /number ot receive dose of drug at dose of 2.5 mg/kg; 4/4; assay type: functional; how it was run: as §2
Rattus norvegicus [9] = test: Compound was evaluated in stimulus generalization studies in DOM trained animals and the number of animals responding /number ot receive dose of drug at dose of 3.5 mg/kg; 4/4; assay type: functional; how it was run: as §2
Rattus norvegicus [10] = organism: Rattus norvegicus; test: Compound was tested for the doses at which the animals would be expected to make approximately 50% of their responses on the DOM-appropriate lever; assay type: functional
How it was run: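 DOM-trained rats (1.0 mg/kg DOM HCl vs saline, two-lever, VI 15 s, food) were given ip doses 15 min before a 2.5-min extinction session. Where >80% of responses fell on the DOM lever (generalization), the dose expected to give about 50% DOM-lever responding was calculated from dose–response data and reported with 95% confidence limits.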

Rattus norvegicus [11] = test: Compound was evaluated in tests of stimulus generalization using animals trained to discriminate DOM from saline, and the drug appropriate responding at dose of 0.6 mg/kg; assay type: functional; how it was run: as §2
Rattus norvegicus [12] = test: Compound was evaluated in tests of stimulus generalization using animals trained to discriminate DOM from saline, and the drug appropriate responding at dose of 2.5 mg/kg; assay type: functional; how it was run: as §2
Rattus norvegicus [13] = test: Compound was evaluated in tests of stimulus generalization using animals trained to discriminate DOM from saline, and the drug appropriate responding at dose of 3.5 mg/kg; assay type: functional; how it was run: as §2
Rattus norvegicus [14] = test: Compound was evaluated in tests of stimulus generalization using animals trained to discriminate DOM from saline, and the drug appropriate responding at dose of 5.0 mg/kg; assay type: functional; how it was run: as §2
Rattus norvegicus [15] = test: Compound was evaluated in stimulus generalization test using animals trained to discriminate TFMPP from saline, and the drug appropriate responding at dose of 1.0 mg/kg; assay type: functional; how it was run: as §1
Rattus norvegicus [16] = test: Compound was evaluated in stimulus generalization test using animals trained to discriminate TFMPP from saline, and the drug appropriate responding at dose of 3.0 mg/kg; assay type: functional; how it was run: as §1
Rattus norvegicus [17] = test: Compound was evaluated in stimulus generalization test using animals trained to discriminate TFMPP from saline, and the drug appropriate responding at dose of 3.5 mg/kg; assay type: functional; how it was run: as §1
Rattus norvegicus [18] = test: Compound was evaluated in stimulus generalization test using animals trained to discriminate TFMPP from saline, and the drug appropriate responding at dose of 4.0 mg/kg; Not responding; assay type: functional, organism-based; set-up: dose 4 mg/kg; how it was run: as §1
Rattus norvegicus [19] = test: Compound was evaluated in tests of stimulus generalization using animals trained to discriminate DOM from saline, and the mean responses per min at dose of 2.5 mg/kg; assay type: functional; how it was run: as §2
Rattus norvegicus [20] = test: Compound was evaluated in tests of stimulus generalization using animals trained to discriminate DOM from saline, and the mean responses per min at dose of 3.5 mg/kg; assay type: functional; how it was run: as §2
Rattus norvegicus [21] = test: Compound was evaluated in tests of stimulus generalization using animals trained to discriminate DOM from saline, and the mean responses per min at dose of 5.0 mg/kg; assay type: functional; how it was run: as §2
Rattus norvegicus [22] = test: Compound was evaluated in stimulus generalization test using animals trained to discriminate TFMPP from saline, and the mean responses per min at dose of 1.0 mg/kg; assay type: functional; how it was run: as §1
Rattus norvegicus [23] = test: Compound was evaluated in stimulus generalization test using animals trained to discriminate TFMPP from saline, and the mean responses per min at dose of 3.0 mg/kg; assay type: functional; how it was run: as §1
Rattus norvegicus [24] = test: Compound was evaluated in stimulus generalization test using animals trained to discriminate TFMPP from saline, and the mean responses per min at dose of 3.5 mg/kg; assay type: functional; how it was run: as §1
Rattus norvegicus [25] = test: Compound was evaluated in tests of stimulus generalization using animals trained to discriminate DOM from saline, and the mean responses per min at dose of 0.6 mg/kg; assay type: functional; how it was run: as §2
[26] = target: Serotonin 2 (5-HT2) receptor (Rattus norvegicus, UniProt P30994+P08909+P14842); test: Displacement of [3H]ketanserin from 5-hydroxytryptamine 2 receptor of rat cortical membrane homogenates

## c1ccc2cc(N3CCNCC3)ccc2c1
[1]
  Ki: 265 nM
Rattus norvegicus [2]
  Activity: 3
Rattus norvegicus [3]
  Activity: 2
Rattus norvegicus [4]
  Activity: 2
Rattus norvegicus [5]
  Activity: 3
Rattus norvegicus [6]
  Activity: 0
Rattus norvegicus [7]
  Activity: 3
Rattus norvegicus [8]
  Activity: 4
Rattus norvegicus [9]
  Activity: 4
Rattus norvegicus [10]
  ED50: 2.9 mg/kg
Rattus norvegicus [11]
  Drug responding: 3%
Rattus norvegicus [12]
  Drug responding: 33%
Rattus norvegicus [13]
  Drug responding: 71%
Rattus norvegicus [14]
  Drug responding: 88%
Rattus norvegicus [15]
  Drug responding: 6%
Rattus norvegicus [16]
  Drug responding: 12%
Rattus norvegicus [17]
  Drug responding: 25%
Rattus norvegicus [18]
  Drug responding: inactive
Rattus norvegicus [19]
  Mean response/min: 16.8
Rattus norvegicus [20]
  Mean response/min: 8
Rattus norvegicus [21]
  Mean response/min: 8.7
Rattus norvegicus [22]
  Mean response/min: 20.6
Rattus norvegicus [23]
  Mean response/min: 7
Rattus norvegicus [24]
  Mean response/min: 7
Rattus norvegicus [25]
  Mean response/min: 16.1
[26]
  Ki: 70 nM
